Results on eight compounds are retold here after ChEMBL document CHEMBL1131048, “Antiviral activities of methylated nordihydroguaiaretic acids. 1. Synthesis, structure identification, and inhibition of tat-regulated HIV transactivation” (J Med Chem, 1998).

Holding throughout (details): Chlorocebus aethiops
For assay [1], the system named is COS-1. Nature of the assay: Compound tested for inhibition of HIV Tat-regulated Transactivation in COS cells at a concentration of 30 uM. The assay is classed as functional. The procedure, abridged:
(§1)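 COS cells in IMDM with 10% FBS, penicillin, streptomycin and Fungizone, 37 °C, 5% CO2, seeded in triplicate at ca. 1.5×10^5 cells/well and grown 24 h to 50% confluence. Calcium phosphate cotransfection with CMV-driven tat plasmid (0.20 µg/well) and HIV LTR-SEAP plasmid (0.40 µg/well) for 18 h. Compound then added in medium with 0.30% DMSO final, for 48 h.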

Assay [2] relates to COS-1. Nature of the assay: Compound tested for inhibition of HIV Tat-regulated Transactivation in COS cells at a concentration of 10 uM. It counts as functional. The procedure, abridged: as §1
In assay [3] the test system is COS-1. Nature of the assay: Compound tested for inhibition of HIV Tat-regulated Transactivation in COS cells at a concentration of 20 uM. The assay is classed as functional. The method in brief:
as §1

Assay [4] deals with COS-1. Nature of the assay: Compound tested for inhibition of HIV Tat-regulated Transactivation in COS cells at a concentration of 100 uM. It counts as functional. The procedure, abridged: as §1
Assay [5] concerns COS-1. Nature of the assay: Compound tested for inhibition of HIV Tat-regulated Transactivation in COS cells at a concentration of 1 uM. It counts as functional. The method in brief:
as §1

Assay [6] relates to COS-1. Nature of the assay: Inhibitory activity against HIV Tat-regulated Transactivation in COS cells. The assay is classed as functional, cell-based. The method in brief: as §1
The test system of assay [7] is COS-1. The experiment in a line: Compound tested for inhibition of HIV Tat-regulated Transactivation in COS cells at a concentration of 3 uM. The assay is classed as functional. The procedure, abridged: as §1
The subject of assay [8] is COS-1. Nature of the assay: Compound tested for inhibition of HIV Tat-regulated Transactivation in COS cells at a concentration of 60 uM. The assay is classed as functional. The method in brief:
as §1

The inhibition is how much of the control response was suppressed. The low end stands for a weak effect, the high end for a strong effect. For orientation: IC50 means the concentration at which inhibition is half-maximal. A higher IC50 goes with lower potency.

Compound `COc1ccc(C[C@@H](C)[C@@H](C)Cc2ccc(O)c(O)c2)cc1O` returned an inhibition at 30 µM in assay [1] of 52%. The compound further returned an inhibition at 10 µM in assay [2] of 5%. For the same compound, the inhibition at 20 µM in assay [3] was 27.5%. In assay [4], this compound yielded an inhibition at 100 µM of 91.3%. For the same compound, at 1 µM the inhibition in assay [5] was 5%. In addition, the IC50 in assay [6] was 30.8 µM. In assay [7], this compound had an inhibition at 3 µM of 2.3%. The compound also yielded an inhibition at 60 µM in assay [8] of 73.7%.
In assay [1], `COc1ccc(C[C@H](C)[C@H](C)Cc2ccc(OC)c(OC)c2)cc1O` (racemic) showed an inhibition at 30 µM of 66%. In assay [2], the inhibition at 10 µM was found to be 41.7%. Moreover, testing at 20 µM in assay [3] gave an inhibition of 52%. Moreover, the inhibition at 100 µM in assay [4] is 88.3%. The compound also gave an inhibition at 1 µM in assay [5] of 16.5%. In addition, the 50% inhibitory concentration (IC50) in assay [6] was found to be 14.3 µM. For the same compound, the inhibition at 3 µM in assay [7] worked out at 27%. 60 µM produced 78.3% inhibition in assay [8].
For `COc1cc(C[C@@H](C)[C@@H](C)Cc2ccc(O)c(O)c2)ccc1O` (racemic), at 30 µM the inhibition in assay [1] was 56.3%. Also, 10 µM produced 20.7% inhibition in assay [2]. This compound had an inhibition at 20 µM in assay [3] of 38.5%. The same compound registered an inhibition at 100 µM in assay [4] of 92.3%. Further, 1 µM produced 9% inhibition in assay [5]. Also, 25 µM corresponded to half-maximal inhibition in assay [6] (IC50). Further, at 3 µM the inhibition in assay [7] was 7.3%. The inhibition at 60 µM in assay [8] stood at 83.3%.
In the case of `COc1cc(C[C@H](C)[C@H](C)Cc2ccc(OC)c(OC)c2)ccc1O` (racemic), the inhibition at 30 µM in assay [1] is 65%. In addition, testing at 10 µM in assay [2] gave an inhibition of 45%. Further, the inhibition at 20 µM in assay [3] amounted to 50.5%. Moreover, testing at 100 µM in assay [4] gave an inhibition of 87.7%. The same compound registered an inhibition at 1 µM in assay [5] of 14.5%. The 50% inhibitory concentration (IC50) in assay [6] turned out to be 13.7 µM. The compound further showed an inhibition at 3 µM in assay [7] of 26.7%. The inhibition at 60 µM in assay [8] was 76.3%.
In assay [1], `COc1ccc(C[C@@H](C)[C@@H](C)Cc2ccc(O)c(O)c2)cc1OC` (racemic) returned an inhibition at 30 µM of 69.3%. 10 µM produced 20% inhibition in assay [2]. Moreover, at 20 µM the inhibition in assay [3] was 59%. Besides, the inhibition at 100 µM in assay [4] came out at 96%. For the same compound, in assay [5], the inhibition at 1 µM is 12.5%. The compound also gave an IC50 in assay [6] of 16.5 µM. Further, the inhibition at 3 µM in assay [7] turned out to be 14.3%. Also, 60 µM produced 87.7% inhibition in assay [8].
`COc1ccc(C[C@@H](C)[C@@H](C)Cc2ccc(OC)c(O)c2)cc1O` [DIMETHYLNORDIHYDROGUARIERATE ACID] had an inhibition at 30 µM in assay [1] of 52%. The compound further yielded an inhibition at 10 µM in assay [2] of 19%. In assay [3], this compound registered an inhibition at 20 µM of 38%. Besides, in assay [4], the inhibition at 100 µM amounted to 85.7%. Also, the inhibition at 1 µM in assay [5] came out at 9.5%. For the same compound, half-maximal inhibition in assay [6] (IC50) required 29.9 µM. In addition, 3 µM produced 8.7% inhibition in assay [7]. This compound displayed an inhibition at 60 µM in assay [8] of 70%.
As to `COc1cc(C[C@@H](C)[C@@H](C)Cc2ccc(O)c(OC)c2)ccc1O` [MESODIHYDROGUAIARETIC ACID], the inhibition at 30 µM in assay [1] amounted to 43%. Also, the inhibition at 10 µM in assay [2] is 22.3%. Moreover, the inhibition at 20 µM in assay [3] was determined as 30.5%. Further, in assay [4], the inhibition at 100 µM was found to be 73.7%. For the same compound, in assay [5], the inhibition at 1 µM turned out to be 5.5%. Further, in assay [6], the 50% inhibitory concentration (IC50) came to 39 µM. Further, the inhibition at 3 µM in assay [7] came out at 10.3%. The inhibition at 60 µM in assay [8] worked out at 63.7%.
Compound `COc1ccc(C[C@@H](C)[C@@H](C)Cc2ccc(OC)c(OC)c2)cc1OC` [TERAMEPROCOL] had an inhibition at 30 µM in assay [1] of 70%. In assay [2], this compound had an inhibition at 10 µM of 45%. In assay [3], this compound registered an inhibition at 20 µM of 61%. Besides, the inhibition at 100 µM in assay [4] turned out to be 90.3%. Also, testing at 1 µM in assay [5] gave an inhibition of 18.5%. The compound also registered an IC50 in assay [6] of 11.1 µM. The compound further came in with an inhibition at 3 µM in assay [7] of 25.3%. This compound had an inhibition at 60 µM in assay [8] of 78.7%.
